{
  "source": "ChEMBL document CHEMBL1157576",
  "about": "“Development of selective and reversible pyrazoline based MAO-A inhibitors: Synthesis, biological evaluation and docking studies” (Bioorg Med Chem, 2010)",
  "type_in_all_cases": "tissue-based",
  "key": {"[1]": {"biological_target": "T1, Amine oxidase [flavin-containing] A (Rattus norvegicus, UniProt P21396)", "T1 sequence (P21396 whole entry)": "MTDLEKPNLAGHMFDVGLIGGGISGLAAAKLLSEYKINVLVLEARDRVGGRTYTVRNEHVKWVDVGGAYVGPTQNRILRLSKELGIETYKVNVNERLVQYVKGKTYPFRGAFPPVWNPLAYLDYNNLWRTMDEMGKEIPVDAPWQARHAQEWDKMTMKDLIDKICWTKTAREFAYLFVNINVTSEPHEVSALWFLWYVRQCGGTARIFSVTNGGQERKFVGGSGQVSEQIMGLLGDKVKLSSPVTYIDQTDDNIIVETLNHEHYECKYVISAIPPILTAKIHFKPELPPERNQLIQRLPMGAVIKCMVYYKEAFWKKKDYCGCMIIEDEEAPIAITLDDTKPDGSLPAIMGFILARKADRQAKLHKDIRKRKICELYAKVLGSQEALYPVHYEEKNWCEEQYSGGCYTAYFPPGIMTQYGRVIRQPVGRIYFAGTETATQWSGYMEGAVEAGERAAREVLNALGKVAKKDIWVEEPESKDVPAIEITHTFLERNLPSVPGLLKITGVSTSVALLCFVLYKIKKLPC", "experiment": "Reversible inhibition of MAOA in rat liver homogenate assessed as recovery of enzyme activity at 1 to 1000 uM up to 24 hrs by dialysis", "in_short": "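Rat liver MAO was incubated with compound (1–1000 µM, DMSO ≤1%) at 37 °C for 0–60 min. It was then dialysed for 24 h at 37 °C against potassium phosphate buffer, pH 7.6. Recovered activity was measured by the Holt coupled assay using p-tyramine, with absorbance read at 498 nm.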"}, "[2]": {"biological_target": "T1, Amine oxidase [flavin-containing] A", "experiment": "Competitive inhibition of MAOA in rat liver homogenate after 60 mins by Lineweaver-Burke plot analysis", "conditions": "read-out: Kic; call rule not given here"}, "[3]": {"biological_target": "T2, Amine oxidase [flavin-containing] B (Rattus norvegicus, UniProt P19643)", "T2 sequence (P19643 whole entry)": "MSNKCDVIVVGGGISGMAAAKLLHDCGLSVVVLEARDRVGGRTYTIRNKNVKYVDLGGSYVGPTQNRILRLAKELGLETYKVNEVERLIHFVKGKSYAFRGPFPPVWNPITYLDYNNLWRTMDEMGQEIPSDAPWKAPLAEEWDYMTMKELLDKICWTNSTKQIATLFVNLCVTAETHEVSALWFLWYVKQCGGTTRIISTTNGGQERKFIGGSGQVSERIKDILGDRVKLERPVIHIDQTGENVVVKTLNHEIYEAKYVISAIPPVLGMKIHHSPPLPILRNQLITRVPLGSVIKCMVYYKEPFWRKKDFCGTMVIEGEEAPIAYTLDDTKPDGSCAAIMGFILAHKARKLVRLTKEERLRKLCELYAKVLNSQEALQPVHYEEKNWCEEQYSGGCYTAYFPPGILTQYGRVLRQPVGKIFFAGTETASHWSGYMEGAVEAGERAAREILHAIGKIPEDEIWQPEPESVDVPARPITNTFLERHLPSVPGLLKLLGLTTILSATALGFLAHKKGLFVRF", "experiment": "Competitive inhibition of MAOB in rat liver homogenate after 60 mins by Lineweaver-Burke plot analysis", "conditions": "read-out: Kic"}},
  "data": [
    {"smiles": "Cc1ccccc1NC(=S)N1N=C(c2ccc(O)cc2)CC1c1ccco1", "note": "(configuration not stated)", "values": [
      {"measurement": "Activity", "setting": "[1]", "result": "Active"},
      {"measurement": "Ki", "setting": "[2]", "result": 231, "unit": "nM"},
      {"measurement": "Ki", "setting": "[3]", "result": 28.8, "unit": "µM"}
    ]},
    {"smiles": "Cc1cccc(NC(=S)N2N=C(c3ccc(O)cc3)CC2c2cccs2)c1", "note": "(configuration not stated)", "values": [
      {"measurement": "Activity", "setting": "[1]", "result": "Active"},
      {"measurement": "Ki", "setting": "[2]", "result": 150, "unit": "nM"},
      {"measurement": "Ki", "setting": "[3]", "result": 2210, "unit": "µM"}
    ]},
    {"smiles": "COc1ccc(NC(=S)N2N=C(c3ccc(O)cc3)CC2c2cccs2)cc1", "note": "(configuration not stated)", "values": [
      {"measurement": "Activity", "setting": "[1]", "result": "Active"},
      {"measurement": "Ki", "setting": "[2]", "result": 501, "unit": "nM"},
      {"measurement": "Ki", "setting": "[3]", "result": 7150, "unit": "µM"}
    ]},
    {"smiles": "Cc1ccc(NC(=S)N2N=C(c3ccc(O)cc3)CC2c2cccs2)cc1", "note": "(configuration not stated)", "values": [
      {"measurement": "Activity", "setting": "[1]", "result": "Active"},
      {"measurement": "Ki", "setting": "[2]", "result": 351, "unit": "nM"},
      {"measurement": "Ki", "setting": "[3]", "result": 71.5, "unit": "µM"}
    ]},
    {"smiles": "Cc1cccc(NC(=S)N2N=C(c3ccc(O)cc3)CC2c2ccco2)c1", "note": "(configuration not stated)", "values": [
      {"measurement": "Activity", "setting": "[1]", "result": "Active"},
      {"measurement": "Ki", "setting": "[2]", "result": 591, "unit": "nM"},
      {"measurement": "Ki", "setting": "[3]", "result": 580, "unit": "µM"}
    ]},
    {"smiles": "COc1ccccc1NC(=S)N1N=C(c2ccc(O)cc2)CC1c1cccs1", "note": "(configuration not stated)", "values": [
      {"measurement": "Activity", "setting": "[1]", "result": "Active"},
      {"measurement": "Ki", "setting": "[2]", "result": 301, "unit": "nM"},
      {"measurement": "Ki", "setting": "[3]", "result": 44, "unit": "µM"}
    ]},
    {"smiles": "COc1cccc(NC(=S)N2N=C(c3ccc(O)cc3)CC2c2ccco2)c1", "note": "(configuration not stated)", "values": [
      {"measurement": "Activity", "setting": "[1]", "result": "Active"},
      {"measurement": "Ki", "setting": "[2]", "result": 176, "unit": "nM"},
      {"measurement": "Ki", "setting": "[3]", "result": 460, "unit": "µM"}
    ]},
    {"smiles": "Oc1ccc(C2=NN(C(=S)Nc3ccccc3)C(c3ccco3)C2)cc1", "note": "(configuration not stated)", "values": [
      {"measurement": "Activity", "setting": "[1]", "result": "Active"},
      {"measurement": "Ki", "setting": "[2]", "result": 701, "unit": "nM"},
      {"measurement": "Ki", "setting": "[3]", "result": 778, "unit": "µM"}
    ]},
    {"smiles": "Cc1ccccc1NC(=S)N1N=C(c2ccc(O)cc2)CC1c1cccs1", "note": "(configuration not stated)", "values": [
      {"measurement": "Activity", "setting": "[1]", "result": "Active"},
      {"measurement": "Ki", "setting": "[2]", "result": 281, "unit": "nM"},
      {"measurement": "Ki", "setting": "[3]", "result": 70.2, "unit": "µM"}
    ]},
    {"smiles": "Cc1ccc(NC(=S)N2N=C(c3ccc(O)cc3)CC2c2ccco2)cc1", "note": "(configuration not stated)", "values": [
      {"measurement": "Activity", "setting": "[1]", "result": "Active"},
      {"measurement": "Ki", "setting": "[2]", "result": 480, "unit": "nM"},
      {"measurement": "Ki", "setting": "[3]", "result": 5010, "unit": "µM"}
    ]},
    {"smiles": "COc1ccccc1NC(=S)N1N=C(c2ccc(O)cc2)CC1c1ccco1", "note": "(configuration not stated)", "values": [
      {"measurement": "Activity", "setting": "[1]", "result": "Active"},
      {"measurement": "Ki", "setting": "[2]", "result": 755, "unit": "nM"},
      {"measurement": "Ki", "setting": "[3]", "result": 174, "unit": "µM"}
    ]},
    {"smiles": "COc1ccc(NC(=S)N2N=C(c3ccc(O)cc3)CC2c2ccco2)cc1", "note": "(configuration not stated)", "values": [
      {"measurement": "Activity", "setting": "[1]", "result": "Active"},
      {"measurement": "Ki", "setting": "[2]", "result": 950, "unit": "nM"},
      {"measurement": "Ki", "setting": "[3]", "result": 1060, "unit": "µM"}
    ]},
    {"smiles": "Oc1ccc(C2=NN(C(=S)Nc3ccccc3)C(c3cccs3)C2)cc1", "note": "(configuration not stated)", "values": [
      {"measurement": "Activity", "setting": "[1]", "result": "Active"},
      {"measurement": "Ki", "setting": "[2]", "result": 480, "unit": "nM"},
      {"measurement": "Ki", "setting": "[3]", "result": 47, "unit": "µM"}
    ]},
    {"smiles": "COc1cccc(NC(=S)N2N=C(c3ccc(O)cc3)CC2c2cccs2)c1", "note": "(configuration not stated)", "values": [
      {"measurement": "Activity", "setting": "[1]", "result": "Active"},
      {"measurement": "Ki", "setting": "[2]", "result": 181, "unit": "nM"},
      {"measurement": "Ki", "setting": "[3]", "result": 1100, "unit": "µM"}
    ]}
  ]
}
